# Active and inactive are the calls of the source. The rule behind the calls is not given here.
# Experiments:
# [1] = tested on: Blood; assay: Inhibition of LPS-stimulated TNFalpha production in human Whole blood; type: functional, tissue-based
# [2] = biological target: T1, Inhibitor of nuclear factor kappa-B kinase subunit alpha (Homo sapiens, UniProt O15111); assay: Inhibition of IKK1 in presence of 1 uM ATP
# T1 sequence (O15111 whole entry): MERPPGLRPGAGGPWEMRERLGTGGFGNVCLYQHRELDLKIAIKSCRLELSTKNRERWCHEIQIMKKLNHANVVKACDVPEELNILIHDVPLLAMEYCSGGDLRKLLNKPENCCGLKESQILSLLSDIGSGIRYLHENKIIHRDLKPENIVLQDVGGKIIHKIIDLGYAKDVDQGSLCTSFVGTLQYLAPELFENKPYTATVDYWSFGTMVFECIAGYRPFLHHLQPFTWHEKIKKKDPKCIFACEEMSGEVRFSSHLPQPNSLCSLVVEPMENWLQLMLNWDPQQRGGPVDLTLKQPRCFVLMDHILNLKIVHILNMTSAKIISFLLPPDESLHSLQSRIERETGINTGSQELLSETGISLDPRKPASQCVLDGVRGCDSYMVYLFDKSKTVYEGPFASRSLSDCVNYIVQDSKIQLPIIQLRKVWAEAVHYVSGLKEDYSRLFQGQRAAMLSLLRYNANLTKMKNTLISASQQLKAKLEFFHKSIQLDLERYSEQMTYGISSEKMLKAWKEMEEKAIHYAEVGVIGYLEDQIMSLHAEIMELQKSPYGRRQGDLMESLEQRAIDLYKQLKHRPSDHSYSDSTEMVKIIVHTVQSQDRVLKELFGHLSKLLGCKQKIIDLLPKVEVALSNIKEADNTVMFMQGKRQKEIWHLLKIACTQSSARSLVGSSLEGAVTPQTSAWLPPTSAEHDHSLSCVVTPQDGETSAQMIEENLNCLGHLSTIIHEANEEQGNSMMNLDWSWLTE
# [3] = biological target: T2, Inhibitor of nuclear factor kappa-B kinase subunit beta (Homo sapiens, UniProt O14920); assay: Inhibition of IKK2 in presence of 1 uM ATP
# T2 sequence (O14920 whole entry): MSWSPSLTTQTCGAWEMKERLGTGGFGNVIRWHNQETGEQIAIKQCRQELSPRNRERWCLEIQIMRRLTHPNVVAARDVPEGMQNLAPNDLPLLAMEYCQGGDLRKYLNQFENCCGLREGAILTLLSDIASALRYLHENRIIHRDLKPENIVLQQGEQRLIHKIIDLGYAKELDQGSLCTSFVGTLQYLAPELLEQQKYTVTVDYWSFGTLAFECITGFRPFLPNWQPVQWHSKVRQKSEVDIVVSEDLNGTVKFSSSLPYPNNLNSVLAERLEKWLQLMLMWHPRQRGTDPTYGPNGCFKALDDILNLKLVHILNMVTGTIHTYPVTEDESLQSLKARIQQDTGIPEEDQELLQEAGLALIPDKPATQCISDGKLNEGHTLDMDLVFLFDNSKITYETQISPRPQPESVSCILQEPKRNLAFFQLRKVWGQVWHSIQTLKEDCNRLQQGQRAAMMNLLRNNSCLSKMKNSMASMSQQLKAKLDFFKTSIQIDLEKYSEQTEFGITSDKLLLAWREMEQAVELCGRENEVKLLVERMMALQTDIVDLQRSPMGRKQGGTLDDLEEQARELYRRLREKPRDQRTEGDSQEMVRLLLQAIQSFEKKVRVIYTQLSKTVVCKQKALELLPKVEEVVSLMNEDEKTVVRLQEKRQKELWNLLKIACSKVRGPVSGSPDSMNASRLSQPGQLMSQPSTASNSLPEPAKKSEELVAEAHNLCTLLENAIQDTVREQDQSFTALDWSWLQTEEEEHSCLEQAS
# [4] = Clearance in rat at 1 mg/kg, iv; type: ADME, organism-based; parameters: dose 1 mg/kg, route intravenous; settings: in vivo
# How it was run: (§1)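 Rat pharmacokinetics: 1 mg/kg given IV (n = 2) or orally (n = 1); clearance derived from the IV arm.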
# [5] = Oral bioavailability in rat at 1 mg/kg; type: ADME, organism-based; settings: in vivo; how it was run: as §1
# [6] = Half life in rat at 1 mg/kg, iv; type: ADME, organism-based; parameters: dose 1 mg/kg, route intravenous; settings: in vivo; how it was run: as §1
# [7] = Volume of distribution in rat; type: ADME, organism-based; settings: in vivo; how it was run: as §1
# [8] = biological target: T2, Inhibitor of nuclear factor kappa-B kinase subunit beta; assay: Inhibition of IKK2 in human A549 cells assessed as inhibition of TNFalpha-induced NFKB activation; type: cell-based
# [9] = biological target: Albumin (Homo sapiens, UniProt P02768); assay: Binding affinity to human serum albumin; type: ADME; settings: isolated protein
# Albumin, sequence (P02768 whole entry): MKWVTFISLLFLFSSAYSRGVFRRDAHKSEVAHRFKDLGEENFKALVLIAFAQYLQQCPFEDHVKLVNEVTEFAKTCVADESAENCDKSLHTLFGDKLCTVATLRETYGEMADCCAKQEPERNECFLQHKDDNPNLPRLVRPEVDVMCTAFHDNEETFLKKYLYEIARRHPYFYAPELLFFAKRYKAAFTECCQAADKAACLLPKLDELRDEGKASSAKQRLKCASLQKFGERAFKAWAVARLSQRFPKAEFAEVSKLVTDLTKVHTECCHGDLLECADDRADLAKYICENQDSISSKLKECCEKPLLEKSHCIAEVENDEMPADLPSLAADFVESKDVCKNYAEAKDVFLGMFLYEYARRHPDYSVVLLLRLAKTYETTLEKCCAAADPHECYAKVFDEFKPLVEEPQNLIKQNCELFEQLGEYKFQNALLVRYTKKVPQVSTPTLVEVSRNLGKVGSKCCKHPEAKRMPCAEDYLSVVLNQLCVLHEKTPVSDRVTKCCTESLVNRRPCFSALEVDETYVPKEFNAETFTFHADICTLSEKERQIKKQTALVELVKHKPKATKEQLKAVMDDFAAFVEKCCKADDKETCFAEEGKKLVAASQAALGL
# [10] = biological target: T3, Cytochrome P450 1A2 (Homo sapiens, UniProt P05177); assay: inhibition of CYP1A2; type: ADME
# T3 sequence (P05177 whole entry): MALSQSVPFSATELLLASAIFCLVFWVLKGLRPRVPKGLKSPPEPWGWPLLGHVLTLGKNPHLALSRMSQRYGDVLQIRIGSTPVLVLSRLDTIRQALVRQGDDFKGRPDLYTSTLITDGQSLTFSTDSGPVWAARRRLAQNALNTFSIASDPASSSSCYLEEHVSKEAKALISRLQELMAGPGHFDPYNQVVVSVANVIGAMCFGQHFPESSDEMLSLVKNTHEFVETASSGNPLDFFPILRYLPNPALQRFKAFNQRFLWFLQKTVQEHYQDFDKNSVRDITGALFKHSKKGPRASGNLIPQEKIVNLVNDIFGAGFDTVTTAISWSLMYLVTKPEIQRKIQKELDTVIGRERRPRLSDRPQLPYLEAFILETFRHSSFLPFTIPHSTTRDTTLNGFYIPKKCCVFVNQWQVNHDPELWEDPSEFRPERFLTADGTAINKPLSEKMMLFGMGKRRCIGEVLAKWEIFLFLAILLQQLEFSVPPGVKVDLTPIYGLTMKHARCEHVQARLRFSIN
# [11] = biological target: Cytochrome P450 2C9 (Homo sapiens, UniProt P11712); assay: inhibition of CYP2C9; type: ADME
# Cytochrome P450 2C9, sequence (P11712 whole entry): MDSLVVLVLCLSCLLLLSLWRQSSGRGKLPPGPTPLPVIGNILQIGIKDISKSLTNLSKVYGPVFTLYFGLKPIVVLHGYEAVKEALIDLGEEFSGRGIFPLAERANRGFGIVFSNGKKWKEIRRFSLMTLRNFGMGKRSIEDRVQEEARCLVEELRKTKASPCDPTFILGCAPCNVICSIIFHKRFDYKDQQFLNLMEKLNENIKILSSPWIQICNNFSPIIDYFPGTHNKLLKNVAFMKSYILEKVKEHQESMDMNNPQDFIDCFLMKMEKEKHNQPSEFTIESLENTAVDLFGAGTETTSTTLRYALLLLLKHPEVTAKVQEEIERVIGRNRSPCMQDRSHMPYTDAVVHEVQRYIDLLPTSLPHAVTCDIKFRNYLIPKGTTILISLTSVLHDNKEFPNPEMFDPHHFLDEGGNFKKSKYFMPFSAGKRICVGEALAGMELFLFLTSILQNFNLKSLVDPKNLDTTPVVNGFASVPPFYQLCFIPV
# [12] = biological target: Voltage-gated inwardly rectifying potassium channel KCNH2 (Homo sapiens, UniProt Q12809); assay: Inhibition of human ERG
# Voltage-gated inwardly rectifying potassium channel KCNH2, sequence (Q12809 whole entry): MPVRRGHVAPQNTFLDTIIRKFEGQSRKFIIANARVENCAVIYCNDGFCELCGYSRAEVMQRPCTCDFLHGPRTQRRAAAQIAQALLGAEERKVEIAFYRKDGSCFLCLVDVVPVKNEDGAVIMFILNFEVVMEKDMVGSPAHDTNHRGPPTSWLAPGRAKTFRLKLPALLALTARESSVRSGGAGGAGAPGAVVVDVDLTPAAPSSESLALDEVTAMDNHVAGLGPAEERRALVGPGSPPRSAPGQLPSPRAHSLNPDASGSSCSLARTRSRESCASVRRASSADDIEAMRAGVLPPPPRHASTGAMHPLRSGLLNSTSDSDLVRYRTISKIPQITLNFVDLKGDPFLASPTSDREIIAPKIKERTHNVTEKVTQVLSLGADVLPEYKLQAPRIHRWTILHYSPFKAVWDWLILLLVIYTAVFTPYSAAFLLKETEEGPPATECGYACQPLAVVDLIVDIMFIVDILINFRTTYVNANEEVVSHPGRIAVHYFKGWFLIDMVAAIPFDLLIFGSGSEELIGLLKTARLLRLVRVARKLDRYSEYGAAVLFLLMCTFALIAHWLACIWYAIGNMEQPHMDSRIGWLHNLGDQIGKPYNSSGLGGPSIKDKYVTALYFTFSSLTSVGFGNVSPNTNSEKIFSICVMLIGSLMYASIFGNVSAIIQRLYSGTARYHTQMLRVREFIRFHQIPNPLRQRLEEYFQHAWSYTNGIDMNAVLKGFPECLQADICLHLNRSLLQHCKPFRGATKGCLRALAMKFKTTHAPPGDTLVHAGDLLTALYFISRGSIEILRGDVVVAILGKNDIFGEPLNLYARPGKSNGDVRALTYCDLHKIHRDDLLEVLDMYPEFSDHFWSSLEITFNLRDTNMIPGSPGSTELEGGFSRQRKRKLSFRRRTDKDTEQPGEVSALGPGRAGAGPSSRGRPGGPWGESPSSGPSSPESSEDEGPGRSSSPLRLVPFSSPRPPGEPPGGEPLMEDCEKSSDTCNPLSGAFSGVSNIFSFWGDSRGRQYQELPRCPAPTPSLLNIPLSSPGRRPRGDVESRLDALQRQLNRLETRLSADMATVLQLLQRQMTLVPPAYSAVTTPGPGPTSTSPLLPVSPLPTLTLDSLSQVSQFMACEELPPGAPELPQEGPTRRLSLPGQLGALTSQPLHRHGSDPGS
# [13] = tested on: Hepatocyte; assay: Intrinsic clearance in human hepatocytes; type: ADME, cell-based, Liver
# [14] = biological target: Cytochrome P450 2D6 (Homo sapiens, UniProt P10635); assay: inhibition of CYP2D6; type: ADME
# Cytochrome P450 2D6, sequence (P10635 whole entry): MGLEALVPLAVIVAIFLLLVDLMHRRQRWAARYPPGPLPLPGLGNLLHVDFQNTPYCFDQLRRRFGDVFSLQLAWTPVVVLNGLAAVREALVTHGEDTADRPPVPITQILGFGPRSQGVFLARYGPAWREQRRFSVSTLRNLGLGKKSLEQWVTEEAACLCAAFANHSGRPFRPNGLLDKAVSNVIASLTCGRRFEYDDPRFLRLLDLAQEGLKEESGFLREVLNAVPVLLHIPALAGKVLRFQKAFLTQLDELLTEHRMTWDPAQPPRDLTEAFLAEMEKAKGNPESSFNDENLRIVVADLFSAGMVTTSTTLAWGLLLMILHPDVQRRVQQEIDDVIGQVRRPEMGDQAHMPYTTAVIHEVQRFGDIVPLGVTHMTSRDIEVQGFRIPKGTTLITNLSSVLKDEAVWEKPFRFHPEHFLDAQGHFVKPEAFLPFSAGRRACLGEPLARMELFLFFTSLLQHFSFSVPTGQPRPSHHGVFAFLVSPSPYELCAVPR
# [15] = tested on: Hepatocyte; assay: Intrinsic clearance in rat hepatocytes; type: ADME, cell-based, Liver
# [16] = tested on: Rattus norvegicus; assay: Antiinflammatory activity in Lewis rat assessed as inhibition of LPS-induced neutrophil lung infiltration at 30 umol/kg, po administered 30 mins before LPS challenge relative to vehicle-treated control; type: functional, organism-based
# How it was run: (§2)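 Male Lewis rats (n = 4 per group, vehicle included) dosed orally at 10, 30 and 100 µmol/kg in 2% DMSO/0.5% methylcellulose with NaOH, 30 min before 20 min exposure to aerosolized 0.1 mg/ml E. coli 026:B6 LPS. Neutrophils in BAL fluid counted 4 h post-LPS by differential (Diff-Quick) and haemocytometer counts. Results given as % inhibition versus vehicle, ED50 derived; ANOVA with Dunnett's test.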
# [17] = tested on: Rattus norvegicus; assay: Antiinflammatory activity in po dosed Lewis rat assessed as inhibition of LPS-induced neutrophil lung infiltration compound administered 30 mins before LPS challenge relative to vehicle-treated control; type: functional; how it was run: as §2
# [18] = Plasma protein binding in rat; type: ADME, cell-free; settings: read-out: PPB (converted)
# [19] = Aqueous solubility of the compound; type: physicochemical; settings: aqueous solution
# [20] = biological target: Cytochrome P450 3A4 (Homo sapiens, UniProt P08684); assay: inhibition of CYP3A4; type: ADME
# Cytochrome P450 3A4, sequence (P08684 whole entry): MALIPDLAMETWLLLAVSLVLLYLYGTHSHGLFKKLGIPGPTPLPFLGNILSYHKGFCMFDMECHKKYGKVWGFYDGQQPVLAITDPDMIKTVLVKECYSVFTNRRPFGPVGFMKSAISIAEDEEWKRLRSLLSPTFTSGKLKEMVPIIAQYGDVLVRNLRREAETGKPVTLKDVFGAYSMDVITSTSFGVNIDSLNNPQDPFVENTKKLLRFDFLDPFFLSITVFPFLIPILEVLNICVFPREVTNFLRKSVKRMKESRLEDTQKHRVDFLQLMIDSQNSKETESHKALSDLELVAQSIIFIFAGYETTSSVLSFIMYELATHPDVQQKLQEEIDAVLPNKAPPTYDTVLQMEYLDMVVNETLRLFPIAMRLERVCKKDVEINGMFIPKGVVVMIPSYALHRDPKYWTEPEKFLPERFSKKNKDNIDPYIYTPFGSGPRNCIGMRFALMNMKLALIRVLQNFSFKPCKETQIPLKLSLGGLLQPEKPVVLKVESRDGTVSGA
# [21] = tested on: Blood; assay: Inhibition of LPS-stimulated TNFalpha production in rat Whole blood; type: functional, tissue-based
# [22] = Plasma protein binding in human; type: ADME, cell-free; settings: read-out: PPB (converted)
# [23] = Fraction unbound in human plasma; type: ADME, cell-free
SMILES,IC50 [1] [nM],IC50 [2] [nM],IC50 [3] [nM],further results
Cc1cc2c(-c3ccc(S(=O)(=O)NCCO)cc3)ccnc2[nH]1,2510,–,–,–
Cc1cc2c(-c3ccc(S(=O)(=O)NC4CCS(=O)(=O)CC4)cc3)ccnc2[nH]1,398,–,–,–
Cc1cc2c(-c3ncc(S(=O)(=O)NC4CCS(=O)(=O)CC4)cn3)ccnc2[nH]1,3160,158,794,–
O=S(=O)(NCCO)c1ccc(-c2ccnc3[nH]c(C(F)(F)F)cc23)cc1,2510,200,15.8,–
C[C@@H](CO)NS(=O)(=O)c1ccc(-c2ccnc3[nH]c(C(F)(F)F)cc23)cc1,1260,316,20,clearance [4]: 7 mL/min/kg; bioavailability [5]: 83%; half-life [6]: 192 min
Cc1cc2c(-c3ccc(S(=O)(=O)NC4CCS(=O)(=O)CC4)nc3)ccnc2[nH]1,398,7.94,12.6,–
O=S1(=O)CCC(NS(=O)(=O)c2ccc(-c3ccnc4[nH]c(C5CCNCC5)cc34)cc2)CC1,631,31.6,15.8,–
CC(C)(C)c1cc2c(-c3ccc(S(=O)(=O)NC4CCS(=O)(=O)CC4)cc3)ccnc2[nH]1,631,25.1,7.94,–
C[C@@H](CO)NS(=O)(=O)c1ccc(-c2ccnc3[nH]c(C4CC4)cc23)cc1,501,251,7.94,clearance [4]: 15 mL/min/kg; bioavailability [5]: 29%; half-life [6]: 54 min
O=S1(=O)CCC(NS(=O)(=O)c2ccc(-c3ccnc4[nH]c(Cn5ccnn5)cc34)cc2)CC1,1260,50.1,15.8,–
O=S1(=O)CCC(NS(=O)(=O)c2ccc(-c3ccnc4[nH]c(C5CC5)cc34)cc2)CC1,251,6.31,3.98,–
Cc1cc2c(-c3ccc(S(=O)(=O)NC4CCS(=O)(=O)CC4)cn3)ccnc2[nH]1,1000,79.4,79.4,–
Cc1cc2c(-c3ccc(S(=O)(=O)NCC(C)(C)O)cc3)ccnc2[nH]1,1000,200,10,clearance [4]: 70 mL/min/kg; bioavailability [5]: 32%; half-life [6]: 36 min
CC(C)(C)c1cc2c(-c3ccc(S(=O)(=O)NCCO)cc3)ccnc2[nH]1,1000,794,20,–
CN(C)Cc1cc2c(-c3ccc(S(=O)(=O)NC4CCS(=O)(=O)CC4)cc3)ccnc2[nH]1,1260,100,20,–
CC(C)c1cc2c(-c3ccc(S(=O)(=O)NCCO)cc3)ccnc2[nH]1,1580,398,7.94,clearance [4]: 39 mL/min/kg; Vd [7]: 0.8 L/kg; bioavailability [5]: 18%; half-life [6]: 27 min
CCc1cc2c(-c3ccc(S(=O)(=O)NC4CCS(=O)(=O)CC4)cc3)ccnc2[nH]1,398,6.31,5.01,–
CC(C)(O)CNS(=O)(=O)c1ccc(-c2ccnc3[nH]c(C4CC4)cc23)cc1,1000,316,6.31,clearance [4]: 14 mL/min/kg; bioavailability [5]: 100%; half-life [6]: 42 min
Cc1cc2c(-c3ccc(S(=O)(=O)N(C)CCO)cc3)ccnc2[nH]1,3160,–,–,IC50 [8]: 794 nM; Activity [9]: 91%
O=S(=O)(NCCO)c1ccc(-c2ccnc3[nH]c(C4CC4)cc23)cc1,1260,200,7.94,IC50 [10]: > 10000 nM; IC50 [11]: 7000 nM; IC50 [8]: 200 nM; IC50 [12]: > 50100 nM; CLH [13]: < 1 mL/min/g; clearance [4]: 13 mL/min/kg; IC50 [14]: > 10000 nM; CLH [15]: < 1 mL/min/g; inhibition [16]: Active; Vd [7]: 0.6 L/kg; ED50 [17]: 28.2 µmol/kg; inhibition [17]: Dose-dependent effect; fraction unbound [18]: 0.024; bioavailability [5]: 49%; half-life [6]: 36 min; solubility [19]: 64 µM; IC50 [20]: > 10000 nM; IC50 [21]: 6310 nM; fraction unbound [22]: 0.066; fraction unbound [23]: 0.07
CC(C)c1cc2c(-c3ccc(S(=O)(=O)NC4CCS(=O)(=O)CC4)cc3)ccnc2[nH]1,251,6.31,6.31,–

# Reference: ChEMBL document CHEMBL2163232, “4-Phenyl-7-azaindoles as potent, selective and bioavailable IKK2 inhibitors demonstrating good in vivo efficacy” (Bioorg Med Chem Lett, 2012)
